# Active and inactive are the calls of the source. No cut-off for these calls is given here.
# Legend:
# HeLa [1] = assay: Cytotoxicity against human HeLa cells assessed as cell growth inhibition after 72 hrs by trypan blue assay; assay type: functional
# Method in brief: (§1)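 HeLa (F-12 HAM) and MCF-7 (DMEM) kept in medium with 10% heat-inactivated FCS plus antibiotics; 4-5×10^4 cells/well seeded, compounds added after 24 h at various concentrations, then 72 h more. Viable cells counted by trypan blue; GI50 is the concentration giving 50% fewer cells than control. Mean ± SD from at least three independent experiments.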
# [2] = Cytotoxicity against human OVCAR5 cells assessed as cell growth inhibition after 72 hrs by MTS assay; assay type: functional; settings: OVCAR-5, 72 h
# Method in brief: (§2)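 Cells grown in RPMI1640 with 10% FBS and 2 mM glutamine at 37°C, 5% CO2; plated at 15 000 cells/mL, treated with compounds 72 h after plating, and survival read by MTS after a further 72 h; dose-response curves plotted.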
# MCF7 = assay: Cytotoxicity against human MCF7 cells assessed as cell growth inhibition after 72 hrs by trypan blue assay; assay type: functional; settings: MCF7, 72 h; method in brief: as §1
# HeLa [3] = assay: Induction of mitochondrial membrane depolarization in human HeLa cells at 15 uM after 28 hrs by JC-1 staining-based flow cytometric analysis (reference value: 4%); assay type: functional
# Method in brief: (§3)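 HeLa cells (2.0 x 10^5) seeded, compound added after 24 h, then incubated 28 h. Cells loaded with JC-1 working solution for 30 min at 37°C, washed twice and read in assay buffer by flow cytometry. Loss of red aggregate fluorescence scored as depolarized (JC-1 monomer) cells.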
# HeLa [4] = assay: Induction of apoptosis in human HeLa cells assessed as late apoptotic cells at 50 uM after 28 hrs by annexin V/FITC/propidium iodide staining-based flow cytometry (reference value: 1.2%); assay type: functional
# HeLa [5] = assay: Induction of apoptosis in human HeLa cells assessed as viable cells at 50 uM after 28 hrs by annexin V/FITC/propidium iodide staining-based flow cytometry (reference value: 95.3%); assay type: functional; settings: read-out: Activity
# HeLa [6] = assay: Induction of apoptosis in human HeLa cells assessed as early apoptotic cells at 50 uM after 28 hrs by annexin V/FITC/propidium iodide staining-based flow cytometry (reference value: 2.6%); assay type: functional
# HeLa [7] = assay: Induction of mitochondrial membrane depolarization in human HeLa cells at 10 uM after 28 hrs by JC-1 staining-based flow cytometric analysis (reference value: 4%); assay type: functional; method in brief: as §3
# [8] = target: T1, DNA topoisomerase 1 (Homo sapiens) (UniProt P11387); assay: Inhibition of human recombinant topoisomerase 1-mediated relaxation of supercoiled pBR322 plasmid DNA at 100 uM after 60 mins by electrophoretic analysis
# T1 sequence (whole entry): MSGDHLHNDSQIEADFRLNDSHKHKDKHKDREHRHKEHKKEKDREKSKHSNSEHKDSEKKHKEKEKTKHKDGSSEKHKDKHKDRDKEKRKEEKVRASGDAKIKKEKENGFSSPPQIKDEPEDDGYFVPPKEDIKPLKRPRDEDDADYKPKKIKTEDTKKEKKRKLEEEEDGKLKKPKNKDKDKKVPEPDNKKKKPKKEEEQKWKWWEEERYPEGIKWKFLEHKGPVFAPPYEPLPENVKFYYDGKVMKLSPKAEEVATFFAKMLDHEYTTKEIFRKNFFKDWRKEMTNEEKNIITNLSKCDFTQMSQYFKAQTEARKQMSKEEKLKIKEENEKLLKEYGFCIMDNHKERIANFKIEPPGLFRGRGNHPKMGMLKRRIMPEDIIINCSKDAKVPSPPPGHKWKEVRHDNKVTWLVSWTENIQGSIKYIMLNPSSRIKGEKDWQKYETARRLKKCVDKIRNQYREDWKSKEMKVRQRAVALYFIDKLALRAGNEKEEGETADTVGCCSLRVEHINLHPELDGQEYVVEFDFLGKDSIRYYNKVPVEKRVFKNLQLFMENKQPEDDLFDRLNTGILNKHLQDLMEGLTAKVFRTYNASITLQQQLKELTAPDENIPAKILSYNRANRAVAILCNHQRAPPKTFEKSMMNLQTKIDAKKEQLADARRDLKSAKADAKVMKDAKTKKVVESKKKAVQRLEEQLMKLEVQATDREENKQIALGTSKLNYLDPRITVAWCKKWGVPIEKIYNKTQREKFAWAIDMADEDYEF
# Method in brief: (§4)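 Relaxation assay: 0.25 µg supercoiled pBR322 incubated with 2U human recombinant topoisomerase I and compound for 60 min at 37°C. Stopped with SDS stop buffer plus 50 µg/mL proteinase K for 30 min at 37°C, run on 1% agarose at room temperature, then stained with 1 µg/mL ethidium bromide in TAE.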
# [9] = target: DNA topoisomerase 2-alpha (Homo sapiens) (UniProt P11388); assay: Poisoning activity at human recombinant topoisomerase 2 alpha using supercoiled pBR322 plasmid DNA as substrate assessed as stabilization of covalent DNA-enzyme complex at 50 uM after 60 mins by electrophoretic analysis
# Method in brief: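 Cleavage assay: 0.25 µg supercoiled pBR322 with 10 U human recombinant topoisomerase IIα and compound, 60 min at 37°C. Stopped with SDS buffer and 50 µg/mL proteinase K for 30 min at 37°C, then resolved on 1% agarose containing 0.5 µg/mL ethidium bromide in TBE, with UV imaging.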
# HeLa [10] = assay: Induction of mitochondrial membrane depolarization in human HeLa cells at 25 uM after 28 hrs by JC-1 staining-based flow cytometric analysis (reference value: 4%); assay type: functional; method in brief: as §3
# HeLa [11] = assay: Induction of apoptosis in human HeLa cells assessed as dead cells at 50 uM after 28 hrs by annexin V/FITC/propidium iodide staining-based flow cytometry (reference value: 1%); assay type: functional
# Method in brief: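 HeLa cells (2.0 x 10^5 per plate) seeded, grown 24 h in F-12 [HAM] with 10% heat-inactivated fetal calf serum, then exposed to test agent in complete medium for 28 h at 37 °C, 5% CO2. Cells were resuspended at 10^6 cells/mL in binding buffer and stained with annexin V-FITC plus propidium iodide for 15 min in the dark at room temperature. Read by flow cytometry.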
# HeLa [12] = assay: Induction of mitochondrial membrane depolarization in human HeLa cells after 28 hrs by JC-1 staining-based flow cytometric analysis; assay type: functional, cell-based; method in brief: as §3
# A2780 = assay: Cytotoxicity against human A2780 cells assessed as cell growth inhibition after 72 hrs by MTS assay; assay type: functional; settings: A2780, 72 h; method in brief: as §2
# [13] = target: DNA topoisomerase 2-alpha (Homo sapiens) (UniProt P11388); assay: Inhibition of human recombinant topoisomerase 2 alpha-mediated relaxation of supercoiled pBR322 plasmid DNA at 10 to 50 uM after 60 mins by electrophoretic analysis
# Method in brief: as §4, with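 “1U” for “2U”, “IIα” for “I”, “37°C; m-AMSA reference at 10 µM.” for “37°C.”, “agarose,” for “agarose at room temperature,”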
# [14] = target: DNA topoisomerase 2-alpha (Homo sapiens) (UniProt P11388); assay: Inhibition of human recombinant topoisomerase 2 alpha-mediated relaxation of supercoiled pBR322 plasmid DNA at 50 to 100 uM after 60 mins by electrophoretic analysis
# Method in brief: as §4, with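 “1U” for “2U”, “IIα” for “I”, “37°C; m-AMSA reference at 10 µM.” for “37°C.”, “agarose,” for “agarose at room temperature,”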
# [15] = target: DNA topoisomerase 2-alpha (Homo sapiens) (UniProt P11388); assay: Inhibition of human recombinant topoisomerase 2 alpha-mediated relaxation of supercoiled pBR322 plasmid DNA at 50 uM after 60 mins by electrophoretic analysis
# Method in brief: as §4, with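 “1U” for “2U”, “IIα” for “I”, “37°C; m-AMSA reference at 10 µM.” for “37°C.”, “agarose,” for “agarose at room temperature,”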
# Chain of DNA topoisomerase 2-alpha (Homo sapiens) (P11388 whole entry): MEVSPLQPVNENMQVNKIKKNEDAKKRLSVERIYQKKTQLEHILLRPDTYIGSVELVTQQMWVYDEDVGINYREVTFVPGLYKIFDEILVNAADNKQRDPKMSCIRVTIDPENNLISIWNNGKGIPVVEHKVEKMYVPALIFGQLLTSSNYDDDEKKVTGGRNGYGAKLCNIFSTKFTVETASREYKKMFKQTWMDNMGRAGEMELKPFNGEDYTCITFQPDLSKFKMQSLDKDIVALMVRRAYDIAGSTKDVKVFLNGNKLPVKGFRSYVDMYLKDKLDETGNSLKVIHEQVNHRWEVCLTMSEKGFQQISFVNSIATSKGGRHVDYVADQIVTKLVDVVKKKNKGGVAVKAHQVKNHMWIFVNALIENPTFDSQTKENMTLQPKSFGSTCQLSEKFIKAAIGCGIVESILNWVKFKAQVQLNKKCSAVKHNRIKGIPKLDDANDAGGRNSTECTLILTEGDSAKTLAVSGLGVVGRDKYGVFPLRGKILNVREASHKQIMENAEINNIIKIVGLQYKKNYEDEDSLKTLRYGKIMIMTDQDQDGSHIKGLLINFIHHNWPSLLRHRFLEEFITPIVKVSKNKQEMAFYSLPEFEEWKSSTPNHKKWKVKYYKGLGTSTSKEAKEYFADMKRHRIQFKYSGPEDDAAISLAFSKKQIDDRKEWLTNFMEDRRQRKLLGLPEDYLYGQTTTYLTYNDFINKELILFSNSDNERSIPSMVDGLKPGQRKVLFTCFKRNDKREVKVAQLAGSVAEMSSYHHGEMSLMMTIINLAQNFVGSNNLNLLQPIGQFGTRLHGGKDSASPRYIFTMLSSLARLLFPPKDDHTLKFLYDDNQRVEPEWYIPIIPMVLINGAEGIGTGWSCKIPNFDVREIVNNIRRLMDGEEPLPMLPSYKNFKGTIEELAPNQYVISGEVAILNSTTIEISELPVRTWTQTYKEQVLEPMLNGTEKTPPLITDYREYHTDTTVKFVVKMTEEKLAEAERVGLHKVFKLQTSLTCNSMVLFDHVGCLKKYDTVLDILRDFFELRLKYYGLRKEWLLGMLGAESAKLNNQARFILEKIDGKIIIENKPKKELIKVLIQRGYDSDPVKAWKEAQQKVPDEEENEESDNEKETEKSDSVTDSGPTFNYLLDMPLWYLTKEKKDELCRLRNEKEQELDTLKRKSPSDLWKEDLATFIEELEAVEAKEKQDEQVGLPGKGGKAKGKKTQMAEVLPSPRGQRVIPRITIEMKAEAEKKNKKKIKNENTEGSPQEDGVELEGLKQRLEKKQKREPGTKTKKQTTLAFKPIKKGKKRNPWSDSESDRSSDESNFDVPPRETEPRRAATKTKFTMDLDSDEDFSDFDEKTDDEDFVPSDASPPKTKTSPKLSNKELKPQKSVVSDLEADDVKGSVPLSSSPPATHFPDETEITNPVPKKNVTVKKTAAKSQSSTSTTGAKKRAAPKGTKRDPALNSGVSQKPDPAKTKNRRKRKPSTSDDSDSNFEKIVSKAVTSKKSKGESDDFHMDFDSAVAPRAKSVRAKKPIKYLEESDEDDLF
Compound,GI50 (HeLa [1]) [µM],GI50 [2] [µM],GI50 (MCF7) [µM],GI50 (A2780) [µM],further results
CC/C(=C(/c1ccc(NC(=O)C(C)C)cc1)c1ccc(OC)cc1)c1ccc(Cl)cc1Cl,2.2,> 50,6.6,3.8,Activity (HeLa [3]): 75.7%; Activity (HeLa [4]): 21.8%; viability at 50 µM (HeLa [5]): 31.7%; Activity (HeLa [6]): 44.4%; Activity (HeLa [7]): 51.8%; inhibition [8]: inactive; Activity [9]: Active; Activity (HeLa [10]): 80.3%; Activity (HeLa [11]): 2.1%; Activity (HeLa [12]): Dose-dependent effect; inhibition [13]: Active
CC/C(=C(\c1ccc(NC(=O)C(C)C)cc1)c1ccc(OC)cc1)c1ccc(Cl)cc1Cl,5.5,> 50,13.2,8.2,–
CC/C(=C(\c1ccc(O)cc1)c1ccc(NC(=O)C(C)C)cc1)c1ccccc1,9.9,42,14.7,34,–
CC/C(=C(/c1ccccc1)c1ccc(NC(=O)C(C)C)cc1)c1ccccc1,28.1,> 50,> 30,31.6,–
CC/C(=C(\c1ccccc1)c1ccc(N)cc1)c1ccccc1,> 30,> 50,> 30,> 50,–
CC/C(=C(\c1ccccc1)c1ccc(NC(=O)C(C)C)cc1)c1ccc(OCc2ccccc2)cc1,10.2,> 50,> 30,8.8,–
CC/C(=C(\c1ccccc1)c1ccc(OCCN(C)C)cc1)c1ccccc1 [TAMOXIFEN],12,32,6.5,30.3,Activity (HeLa [4]): 28%; viability at 50 µM (HeLa [5]): 39.4%; Activity (HeLa [6]): 29.9%; Activity (HeLa [7]): 3.9%; Activity (HeLa [10]): 26.2%; inhibition [14]: inactive; Activity (HeLa [11]): 2.7%; Activity (HeLa [12]): Dose-dependent effect
CC/C(=C(/c1ccc(O)cc1)c1ccc(NC(=O)C(C)C)cc1)c1ccccc1,9.9,> 50,16.4,32.6,–
CC/C(=C(/c1ccc(NC(=O)C(C)C)cc1)c1ccc(OC)cc1)c1ccc(O)cc1,5.8,29.3,13.6,13.6,inhibition [15]: Active
CC/C(=C(/c1ccc(O)cc1)c1ccc(NC(=O)C(C)C)cc1)c1ccc(Cl)cc1Cl,20.3,32.3,26.6,28.1,–
CC/C(=C(\c1ccc(NC(=O)C(C)C)cc1)c1ccc(OC)cc1)c1ccc(OCc2ccccc2)cc1,> 30,> 50,> 30,> 50,–
CC/C(=C(\c1ccc(NC(=O)C(C)C)cc1)c1ccc(OC)cc1)c1ccccc1,10.1,> 50,27.9,17.4,–
CC/C(=C(\c1ccccc1)c1ccc(NC(=O)C(C)C)cc1)c1ccccc1,> 30,> 50,> 30,> 50,–
CC/C(=C(/c1ccccc1)c1ccc(NC(=O)C(C)C)cc1)c1ccc(Cl)cc1Cl,8.2,> 50,17.5,> 50,–
CC/C(=C(\c1ccc(NC(=O)C(C)C)cc1)c1ccc(OC)cc1)c1ccc(O)cc1,3.7,23.6,9,5.7,–
CC/C(=C(/c1ccc(NC(=O)C(C)C)cc1)c1ccc(OC)cc1)c1ccc(OCc2ccccc2)cc1,4.2,> 50,29,> 50,–
CC/C(=C(/c1ccccc1)c1ccc(NC(=O)C(C)C)cc1)c1ccc(O)cc1,5.1,12.1,8.5,4.6,inhibition [15]: Active
CC/C(=C(/c1ccccc1)c1ccc(NC(=O)C(C)C)cc1)c1ccc(OCc2ccccc2)cc1,> 30,> 50,> 30,> 50,–
CC/C(=C(\c1ccccc1)c1ccc(NC(=O)C(C)C)cc1)c1ccc(Cl)cc1Cl,3.3,> 50,8.3,8.4,Activity [9]: Active
CC/C(=C(\c1ccccc1)c1ccc(NC(=O)C(C)C)cc1)c1ccc(O)cc1,3.8,8.7,8.1,3.7,–
CC/C(=C(/c1ccc(NC(=O)C(C)C)cc1)c1ccc(OC)cc1)c1ccccc1,> 30,> 50,> 30,> 50,–
CC/C(=C(\c1ccc(O)cc1)c1ccc(NC(=O)C(C)C)cc1)c1ccc(Cl)cc1Cl,8.7,28.8,12.5,15.7,–

# From ChEMBL document CHEMBL3822447, “4-(1,2-diarylbut-1-en-1-yl)isobutyranilide derivatives as inhibitors of topoisomerase II” (2016)
